What was measured:
[1] = Inhibition of bovine mitochondrial MC1; set-up: species or system Bos taurus
Procedure, shortened: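 Submitochondrial particles were sonicated from bovine heart mitochondria, final 45 µg/mL. Medium was 50 mM K2HPO4 pH 7.4, 0.4 µM antimycin A and 2 mM KCN. Inhibitor preincubated 4 min at varying concentrations. Reaction started with 100 µM decyl ubiquinone and 50 µM NADH at 37 °C. NADH oxidation read at 340 nm for 120 s. IC50 is 50% inhibition, referenced to a concurrent rotenone standard.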

Lung [2] = assay: Biodistribution in Sprague-Dawley rat lung at 15 uCi, iv after 30 mins; format: ADME, organism-based; conditions: in vivo, 0.5 h
Procedure, shortened: (§1)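 Male SD rats (300-400 g) anesthetized with sodium pentobarbital (50 mg/kg ip), left femoral vein cannulated. About 15 µCi of 18F tracer (specific activity 750-2000 Ci/mmol) in 0.3 mL 10% ethanol saline given iv. Sacrificed in CO2 at 30 or 120 min (n = 5 per time point). Tissues weighed, gamma-counted, decay-corrected, and expressed as %ID/g ± SD.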

Brain [3] = assay: Biodistribution in Sprague-Dawley rat brain at 15 uCi, iv after 30 mins; format: ADME, organism-based; conditions: in vivo, 0.5 h; procedure, shortened: as §1
Spleen [4] = assay: Biodistribution in Sprague-Dawley rat spleen at 15 uCi, iv after 30 mins; format: ADME, organism-based; conditions: in vivo, 0.5 h; procedure, shortened: as §1
Kidney [5] = assay: Biodistribution in Sprague-Dawley rat kidney at 15 uCi, iv after 30 mins; format: ADME, organism-based; conditions: in vivo, 0.5 h; procedure, shortened: as §1
Liver [6] = assay: Biodistribution in Sprague-Dawley rat liver at 15 uCi, iv after 120 mins; format: ADME, organism-based; conditions: in vivo, 2 h; procedure, shortened: as §1
Brain [7] = assay: Biodistribution in Sprague-Dawley rat brain at 15 uCi, iv after 120 mins; format: ADME, organism-based; conditions: in vivo, 2 h; procedure, shortened: as §1
Femur [8] = assay: Biodistribution in Sprague-Dawley rat femur at 15 uCi, iv after 30 mins; format: ADME, organism-based; conditions: in vivo, 0.5 h; procedure, shortened: as §1
Blood [9] = assay: Biodistribution in Sprague-Dawley rat blood at 15 uCi, iv after 30 mins; format: ADME, organism-based; conditions: in vivo, 0.5 h; procedure, shortened: as §1
Heart [10] = assay: Biodistribution in Sprague-Dawley rat heart at 15 uCi, iv after 120 mins; format: ADME, organism-based; conditions: in vivo, 2 h; procedure, shortened: as §1
Liver [11] = assay: Biodistribution in Sprague-Dawley rat liver at 15 uCi, iv after 30 mins; format: ADME, organism-based; conditions: in vivo, 0.5 h; procedure, shortened: as §1
Lung [12] = assay: Biodistribution in Sprague-Dawley rat lung at 15 uCi, iv after 120 mins; format: ADME, organism-based; conditions: in vivo, 2 h; procedure, shortened: as §1
Muscle tissue [13] = assay: Biodistribution in Sprague-Dawley rat muscle at 15 uCi, iv after 120 mins; format: ADME, organism-based; conditions: in vivo, 2 h; procedure, shortened: as §1
Spleen [14] = assay: Biodistribution in Sprague-Dawley rat spleen at 15 uCi, iv after 120 mins; format: ADME, organism-based; conditions: in vivo, 2 h; procedure, shortened: as §1
Kidney [15] = assay: Biodistribution in Sprague-Dawley rat kidney at 15 uCi, iv after 120 mins; format: ADME, organism-based; conditions: in vivo, 2 h; procedure, shortened: as §1
Muscle tissue [16] = assay: Biodistribution in Sprague-Dawley rat muscle at 15 uCi, iv after 30 mins; format: ADME, organism-based; conditions: in vivo, 0.5 h; procedure, shortened: as §1
Heart [17] = assay: Biodistribution in Sprague-Dawley rat heart at 15 uCi, iv after 30 mins; format: ADME, organism-based; conditions: in vivo, 0.5 h; procedure, shortened: as §1
Blood [18] = assay: Biodistribution in Sprague-Dawley rat blood at 15 uCi, iv after 120 mins; format: ADME, organism-based; conditions: in vivo, 2 h; procedure, shortened: as §1
Femur [19] = assay: Biodistribution in Sprague-Dawley rat femur at 15 uCi, iv after 120 mins; format: ADME, organism-based; conditions: in vivo, 2 h; procedure, shortened: as §1

**Q.** For `Cc1c(SCc2ccc(COCCF)cc2)oc2ccccc2c1=O`, which IC50 [1] is on record?
**A.** 15 nM

**Q.** For `Cc1c(SCc2ccc(C(C)(C)C)cc2)oc2ccccc2c1=O`, which IC50 [1] is on record?
**A.** 52 nM

**Q.** Which IC50 [1] does the source give for `CCCCc1ccc(CNc2oc3ccccc3c(=O)c2C)cc1` here?
**A.** 57 nM

**Q.** For `Cc1c(SCc2ccc(CCCCF)cc2)oc2ccccc2c1=O`, which IC50 [1] is on record?
**A.** 9 nM

**Q.** With `Cc1c(NCc2ccc(CCCCF)cc2)oc2ccccc2c1=O` as the compound, how does the IC50 [1] read?
**A.** 133 nM

**Q.** Which IC50 [1] does the source give for `Cc1c(SCc2ccc(OCC(C)F)cc2)oc2ccccc2c1=O` (stereo unspecified) here?
**A.** 16 nM

**Q.** For `Cc1c(OCc2ccc(CCCCF)cc2)oc2ccccc2c1=O`, which IC50 [1] is on record?
**A.** 33 nM

**Q.** What does the source list for `Cc1c(SCc2ccc(CCCC[18F])cc2)oc2ccccc2c1=O`?
**A.** Drug uptake (Lung [2]): 0.32 % ID/g; Drug uptake (Brain [3]): 0.26 % ID/g; Drug uptake (Spleen [4]): 0.41 % ID/g; Drug uptake (Kidney [5]): 1.93 % ID/g; Drug uptake (Liver [6]): 0.6 % ID/g; Drug uptake (Brain [7]): 0.17 % ID/g; Drug uptake (Femur [8]): 0.36 % ID/g; Drug uptake (Blood [9]): 0.11 % ID/g; Drug uptake (Heart [10]): 1.52 % ID/g; Drug uptake (Liver [11]): 2 % ID/g; Drug uptake (Lung [12]): 0.12 % ID/g; Drug uptake (Muscle tissue [13]): 0.09 % ID/g; Drug uptake (Spleen [14]): 0.09 % ID/g; Drug uptake (Kidney [15]): 0.59 % ID/g; Drug uptake (Muscle tissue [16]): 0.06 % ID/g; Drug uptake (Heart [17]): 2.24 % ID/g; Drug uptake (Blood [18]): 0.06 % ID/g; Drug uptake (Femur [19]): 0.74 % ID/g

**Q.** For `CCCCc1ccc(CSc2oc3ccccc3c(=O)c2C)cc1`, which IC50 [1] is on record?
**A.** 52 nM

**Q.** For `CC(C)(C)c1ccc(CSc2cnn(C(C)(C)C)c(=O)c2Cl)cc1` [PYRIDABEN], which IC50 [1] is on record?
**A.** 8 nM

**Q.** Which IC50 [1] does the source give for `Cc1c(SCc2ccc(CCCCOCCF)cc2)oc2ccccc2c1=O` here?
**A.** 197 nM

**Q.** With `CCCCc1ccc(COc2oc3ccccc3c(=O)c2C)cc1` as the compound, how does the IC50 [1] read?
**A.** 60 nM

**Q.** For `C=C(C)[C@H]1Cc2c(ccc3c2O[C@@H]2COc4cc(OC)c(OC)cc4[C@@H]2C3=O)O1` [ROTENONE], which IC50 [1] is on record?
**A.** 16 nM

**Q.** Which IC50 [1] does the source give for `CC(C)(C)c1ccc(CCOc2ncnc3ccccc23)cc1` [FENAZAQUIN] here?
**A.** 90 nM
